Experiments:
Type in all cases: functional
MCF7 [1] = experiment: Growth inhibition of human MCF7 cells after 48 hrs by sulforhodamine B assay; settings: MCF7, 48 h
Summary of the method: (§1)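 NCI 60-cell screen, five-dose mode. Cells grown in RPMI 1640 with 5% FBS and 2 mM L-glutamine and plated at 5000-40,000 cells/well according to doubling time. After 24 h preincubation, a Tz plate was TCA-fixed. Five concentrations (10-fold or 1/2 log dilutions) were applied for 48 h at 37 °C. SRB staining read at 515 nm. IC50 taken from [(Ti-Tz)/(C-Tz)]×100 = 50.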

SR [2] = experiment: Growth inhibition of human SR cells after 48 hrs by sulforhodamine B assay; summary of the method: as §1
NCI-H226 [3] = experiment: Growth inhibition of human NCI-H226 cells after 48 hrs by sulforhodamine B assay; settings: NCI-H226, 48 h; for CC50: read-out: LC50 (the source's name); summary of the method: as §1
SK-MEL-28 [4] = experiment: Cytotoxicity against human SK-MEL-28 cells assessed as cell growth at 1 uM after 48 hrs by sulforhodamine B assay; settings: SK-MEL-28, 48 h, read-out: Activity
MCF7 [5] = experiment: Cytotoxicity against human MCF7 cells assessed as cell growth at 100 nM after 48 hrs by sulforhodamine B assay; settings: MCF7, 48 h, read-out: Activity
SR [6] = experiment: Cytotoxicity against human SR cells assessed as cell growth at 0.001 uM after 48 hrs by sulforhodamine B assay; settings: read-out: Activity
SK-MEL-28 [7] = experiment: Growth inhibition of human SK-MEL-28 cells after 48 hrs by sulforhodamine B assay; settings: SK-MEL-28, 48 h; for CC50: read-out: LC50 (the source's name); summary of the method: as §1
[8] = Cytotoxicity against human […] cells assessed as cell growth at 10 uM after 48 hrs by sulforhodamine B assay; settings: read-out: Activity
HCC 2998 [9] = experiment: Growth inhibition of human HCC2998 cells after 48 hrs by sulforhodamine B assay; settings: HCC 2998, 48 h; for CC50: read-out: LC50 (the source's name); summary of the method: as §1
DU-145 = experiment: Cytotoxicity against human DU145 cells assessed as cell growth at 0.01 uM after 48 hrs by sulforhodamine B assay; settings: DU-145, 48 h, read-out: Activity
NCI-H226 [10] = experiment: Cytotoxicity against human NCI-H226 cells assessed as cell growth at 10 uM after 48 hrs by sulforhodamine B assay; settings: NCI-H226, 48 h, read-out: Activity
SR [11] = experiment: Cytotoxicity against human SR cells assessed as cell growth at 0.01 uM after 48 hrs by sulforhodamine B assay; settings: read-out: Activity
RXF 393 [12] = experiment: Cytotoxicity against human RXF393 cells assessed as cell growth at 100 nM after 48 hrs by sulforhodamine B assay; settings: RXF 393, 48 h, read-out: Activity
SR [13] = experiment: Cytotoxicity against human SR cells assessed as cell growth at 100 nM after 48 hrs by sulforhodamine B assay; settings: read-out: Activity
HCT-116 = experiment: Cytotoxicity against human HCT116 cells assessed as cell growth at 100 nM after 48 hrs by sulforhodamine B assay; settings: HCT-116, 48 h, read-out: Activity
MCF7 [14] = experiment: Cytotoxicity against human MCF7 cells assessed as cell growth at 1 uM after 48 hrs by sulforhodamine B assay; settings: MCF7, 48 h, read-out: Activity
SK-MEL-28 [15] = experiment: Cytotoxicity against human SK-MEL-28 cells assessed as cell growth at 0.001 uM after 48 hrs by sulforhodamine B assay; settings: SK-MEL-28, 48 h, read-out: Activity
RXF 393 [16] = experiment: Growth inhibition of human RXF393 cells after 48 hrs by sulforhodamine B assay; settings: RXF 393, 48 h; summary of the method: as §1
HCC 2998 [17] = experiment: Cytotoxicity against human HCC2998 cells assessed as cell growth at 10 uM after 48 hrs by sulforhodamine B assay; settings: HCC 2998, 48 h, read-out: Activity
SF-295 = experiment: Cytotoxicity against human SF295 cells assessed as cell growth at 100 nM after 48 hrs by sulforhodamine B assay; settings: SF-295, 48 h, read-out: Activity
RXF 393 [18] = experiment: Cytotoxicity against human RXF393 cells assessed as cell growth at 1 uM after 48 hrs by sulforhodamine B assay; settings: RXF 393, 48 h, read-out: Activity
NCI-H226 [19] = experiment: Cytotoxicity against human NCI-H226 cells assessed as cell growth at 0.01 uM after 48 hrs by sulforhodamine B assay; settings: NCI-H226, 48 h, read-out: Activity
SK-MEL-28 [20] = experiment: Cytotoxicity against human SK-MEL-28 cells assessed as cell growth at 100 nM after 48 hrs by sulforhodamine B assay; settings: SK-MEL-28, 48 h, read-out: Activity
ACHN = experiment: Cytotoxicity against human ACHN cells assessed as cell growth at 0.01 uM after 48 hrs by sulforhodamine B assay; settings: read-out: Activity
RXF 393 [21] = experiment: Cytotoxicity against human RXF393 cells assessed as cell growth at 0.001 uM after 48 hrs by sulforhodamine B assay; settings: RXF 393, 48 h, read-out: Activity
HCC 2998 [22] = experiment: Cytotoxicity against human HCC2998 cells assessed as cell growth at 1 uM after 48 hrs by sulforhodamine B assay; settings: HCC 2998, 48 h, read-out: Activity
MDA-MB-435 = experiment: Cytotoxicity against human MDA-MB-435 cells assessed as cell growth at 0.01 uM after 48 hrs by sulforhodamine B assay; settings: MDA-MB-435, 48 h, read-out: Activity
SR [23] = experiment: Cytotoxicity against human SR cells assessed as cell growth at 1 uM after 48 hrs by sulforhodamine B assay; settings: read-out: Activity
CAKI-1 = experiment: Cytotoxicity against human Caki1 cells assessed as cell growth at 1 uM after 48 hrs by sulforhodamine B assay; settings: CAKI-1, 48 h, read-out: Activity
NCI-H226 [24] = experiment: Cytotoxicity against human NCI-H226 cells assessed as cell growth at 100 nM after 48 hrs by sulforhodamine B assay; settings: NCI-H226, 48 h, read-out: Activity
786-0 = experiment: Cytotoxicity against human 786-0 cells assessed as cell growth at 10 uM after 48 hrs by sulforhodamine B assay; settings: 786-0, 48 h, read-out: Activity
NCI-H460 = experiment: Cytotoxicity against human NCI-H460 cells assessed as cell growth at 1 uM after 48 hrs by sulforhodamine B assay; settings: NCI-H460, 48 h, read-out: Activity
MCF7 [25] = experiment: Cytotoxicity against human MCF7 cells assessed as cell growth at 0.001 uM after 48 hrs by sulforhodamine B assay; settings: MCF7, 48 h, read-out: Activity

Compound: Cc1cc(O)cc(-c2nn(CC#N)cc2-c2ccnc(-c3ccc(Oc4ccccc4)cc3)c2)c1
- GI50 (MCF7 [1]): 2.23 µM
- LC50 (MCF7 [1]): 21.9 µM
- TGI (MCF7 [1]): 5.48 µM
- GI50 (SR [2]): 3.77 µM
- LC50 (concentration killing 50% of cells) (SR [2]): > 100 µM
- TGI (SR [2]): 37.2 µM
- GI50 (NCI-H226 [3]): 3.22 µM
- TGI (NCI-H226 [3]): 12.2 µM
- CC50 (NCI-H226 [3]): 64.5 µM
- growth at 1 µM (SK-MEL-28 [4]): 30%
- growth at 0.1 µM (MCF7 [5]): 95%
- growth at 0.001 µM (SR [6]): 94%
- GI50 (SK-MEL-28 [7]): 4.92 µM
- TGI (SK-MEL-28 [7]): 17 µM
- CC50 (SK-MEL-28 [7]): 41.4 µM
- growth at 10 µM [8]: -14%
- GI50 (HCC 2998 [9]): 1.91 µM
- TGI (HCC 2998 [9]): 3.39 µM
- CC50 (HCC 2998 [9]): 6.02 µM
- growth at 0.01 µM (DU-145): 96%
- growth at 10 µM (NCI-H226 [10]): -63%
- growth at 0.01 µM (SR [11]): 95%
- growth at 0.1 µM (RXF 393 [12]): 101%
- growth at 0.1 µM (SR [13]): 96%
- growth at 0.1 µM (HCT-116): 86%
- growth at 1 µM (MCF7 [14]): -34%
- growth at 0.001 µM (SK-MEL-28 [15]): 91%
- GI50 (RXF 393 [16]): 2.08 µM
- LC50 (concentration killing 50% of the starting cells) (RXF 393 [16]): 8.92 µM
- TGI (RXF 393 [16]): 4.31 µM
- growth at 10 µM (HCC 2998 [17]): -95%
- growth at 0.1 µM (SF-295): 87%
- growth at 1 µM (RXF 393 [18]): -58%
- growth at 0.01 µM (NCI-H226 [19]): 89%
- growth at 0.1 µM (SK-MEL-28 [20]): 95%
- growth at 0.01 µM (ACHN): 95%
- growth at 0.001 µM (RXF 393 [21]): 88%
- growth at 1 µM (HCC 2998 [22]): -94%
- growth at 0.01 µM (MDA-MB-435): 95%
- growth at 1 µM (SR [23]): 16%
- growth at 1 µM (CAKI-1): -24%
- growth at 0.1 µM (NCI-H226 [24]): 95%
- growth at 10 µM (786-0): -93%
- growth at 1 µM (NCI-H460): -79%
- growth at 0.001 µM (MCF7 [25]): 92%

Compound: COc1cc(C)cc(-c2nn(CC#N)cc2-c2ccnc(-c3ccc(N(C)C)cc3)c2)c1
- GI50 (MCF7 [1]): 0.0664 µM
- LC50 (MCF7 [1]): > 100 µM
- TGI (MCF7 [1]): 22.7 µM
- GI50 (SR [2]): 0.461 µM
- LC50 (concentration killing 50% of cells) (SR [2]): > 100 µM
- TGI (SR [2]): > 10 µM
- GI50 (NCI-H226 [3]): 0.968 µM
- TGI (NCI-H226 [3]): 127 µM
- CC50 (NCI-H226 [3]): > 100 µM
- growth at 1 µM (SK-MEL-28 [4]): 45%
- growth at 0.1 µM (MCF7 [5]): 24%
- growth at 0.001 µM (SR [6]): 96%
- GI50 (SK-MEL-28 [7]): 0.776 µM
- TGI (SK-MEL-28 [7]): > 100 µM
- CC50 (SK-MEL-28 [7]): > 100 µM
- growth at 10 µM [8]: -28%
- GI50 (HCC 2998 [9]): 0.455 µM
- TGI (HCC 2998 [9]): 1.93 µM
- CC50 (HCC 2998 [9]): 9.69 µM
- growth at 0.01 µM (DU-145): 99%
- growth at 10 µM (NCI-H226 [10]): -22%
- growth at 0.01 µM (SR [11]): 97%
- growth at 0.1 µM (RXF 393 [12]): -25%
- growth at 0.1 µM (SR [13]): 26%
- growth at 0.1 µM (HCT-116): 11%
- growth at 1 µM (MCF7 [14]): 7%
- growth at 0.001 µM (SK-MEL-28 [15]): 100%
- GI50 (RXF 393 [16]): 0.258 µM
- LC50 (concentration killing 50% of the starting cells) (RXF 393 [16]): > 100 µM
- TGI (RXF 393 [16]): 0.633 µM
- growth at 10 µM (HCC 2998 [17]): -76%
- growth at 0.1 µM (SF-295): 3%
- growth at 1 µM (RXF 393 [18]): -21%
- growth at 0.01 µM (NCI-H226 [19]): 105%
- growth at 0.1 µM (SK-MEL-28 [20]): 44%
- growth at 0.01 µM (ACHN): 98%
- growth at 0.001 µM (RXF 393 [21]): 105%
- growth at 1 µM (HCC 2998 [22]): -51%
- growth at 0.01 µM (MDA-MB-435): 94%
- growth at 1 µM (SR [23]): 18%
- growth at 1 µM (CAKI-1): 4%
- growth at 0.1 µM (NCI-H226 [24]): 49%
- growth at 10 µM (786-0): -36%
- growth at 1 µM (NCI-H460): -27%
- growth at 0.001 µM (MCF7 [25]): 104%

Reference: ChEMBL document CHEMBL1165950, “Design and synthesis of new potent anticancer pyrazoles with high FLT3 kinase inhibitory selectivity” (Bioorg Med Chem, 2010)
